In ChEMBL document CHEMBL4699510, “Discovery of a series of ester-substituted NLRP3 inflammasome inhibitors” (Bioorg Med Chem Lett, 2020):

Experiments:
[1] = biological target: NACHT, LRR and PYD domains-containing protein 3 (Homo sapiens, UniProt Q96P20); test: Inhibition of NLRP3 in human PBMC cells assessed as inhibition of LPS and ATP-induced IL-1beta production; type: cell-based
[2] = Effective permeability of compound by PAMPA; type: ADME; conditions: read-out: Peff
[3] = Stability in human blood assessed as compound remaining measured after 1 hr; type: ADME, tissue-based; conditions: read-out: Stabilty
Summary of the method: (§1)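 Compound incubated in whole blood (human or mouse) at 37° C for one hour; stability expressed as percentage of compound remaining.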

[4] = Stability in mouse blood assessed as compound remaining measured after 1 hr; type: ADME, tissue-based; conditions: read-out: Stabilty; summary of the method: as §1
[5] = Inhibition of TNFalpha production in human PBMC
[6] = Inhibition of IL-6 production in human PBMC

NACHT, LRR and PYD domains-containing protein 3, sequence (Q96P20 whole entry, the tested form may be a part): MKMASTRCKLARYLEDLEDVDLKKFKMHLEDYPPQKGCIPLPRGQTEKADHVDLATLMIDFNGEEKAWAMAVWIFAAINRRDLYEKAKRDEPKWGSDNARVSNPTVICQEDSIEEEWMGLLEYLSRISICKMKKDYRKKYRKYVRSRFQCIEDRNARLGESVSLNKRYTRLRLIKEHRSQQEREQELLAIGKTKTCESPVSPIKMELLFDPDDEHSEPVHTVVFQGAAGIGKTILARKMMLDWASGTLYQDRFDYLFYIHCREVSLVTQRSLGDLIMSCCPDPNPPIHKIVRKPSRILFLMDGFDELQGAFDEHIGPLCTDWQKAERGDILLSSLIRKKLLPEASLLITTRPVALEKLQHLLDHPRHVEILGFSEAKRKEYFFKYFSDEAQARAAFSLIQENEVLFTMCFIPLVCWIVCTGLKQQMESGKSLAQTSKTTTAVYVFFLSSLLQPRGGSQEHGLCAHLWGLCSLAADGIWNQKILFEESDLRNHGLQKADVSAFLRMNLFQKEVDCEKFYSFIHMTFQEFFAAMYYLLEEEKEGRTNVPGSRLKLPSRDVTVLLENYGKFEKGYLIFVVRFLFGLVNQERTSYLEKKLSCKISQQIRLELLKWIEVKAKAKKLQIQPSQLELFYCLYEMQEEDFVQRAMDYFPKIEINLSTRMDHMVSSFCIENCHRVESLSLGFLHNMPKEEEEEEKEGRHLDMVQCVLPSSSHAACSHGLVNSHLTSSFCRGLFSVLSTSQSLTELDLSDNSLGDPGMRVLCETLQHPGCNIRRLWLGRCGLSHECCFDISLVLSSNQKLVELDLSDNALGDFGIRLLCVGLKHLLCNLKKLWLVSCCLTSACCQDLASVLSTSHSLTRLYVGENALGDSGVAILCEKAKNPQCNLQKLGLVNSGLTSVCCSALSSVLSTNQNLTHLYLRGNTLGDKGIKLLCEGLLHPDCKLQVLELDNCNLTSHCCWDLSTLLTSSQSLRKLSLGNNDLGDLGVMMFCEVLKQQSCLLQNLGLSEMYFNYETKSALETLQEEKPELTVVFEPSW

SMILES	IC50 [1] [µM]	other results
CCOC(=O)CNC(=O)NC12CC3CC(CC(C3)C1)C2	> 20	–
COC(=O)C(C)(C)NC(=O)Nc1c2c(cc3c1CCC3)CCC2	> 20	–
CN(C)C(=O)CNC(=O)Nc1c2c(cc3c1CCC3)CCC2	> 20	–
CCOC(=O)CNC(=O)Nc1c2c(c(Cl)c3c1CCC3)CCC2	> 20	–
CCOC(=O)[C@@H](Cc1cnccn1)NC(=O)Nc1c2c(cc3c1CCC3)CCC2	–	Papp [2]: 13.9 ×10⁻⁶ cm/s; remaining at 1 h [3]: 79.2%; remaining at 1 h [4]: 0%
CC(C)(O)c1coc(S(=O)(=O)[N-]C(=O)Nc2c3c(cc4c2CCC4)CCC3)c1.[Na+]	–	IC50 [5]: > 40 µM; IC50 [6]: > 40 µM; Papp [2]: < 0.0003 ×10⁻⁶ cm/s
CCOC(=O)CNC(=O)NC(c1ccccc1)c1ccccc1	> 20	–
COC(=O)CNC(=O)Nc1c(C(C)C)cccc1C(C)C	> 20	–
CCOC(=O)[C@@H](Cc1ncccn1)NC(=O)Nc1c2c(cc3c1CCC3)CCC2	–	IC50 [5]: 2.7 µM; IC50 [6]: 4.3 µM; Papp [2]: 8.2 ×10⁻⁶ cm/s; remaining at 1 h [3]: 92.4%; remaining at 1 h [4]: 0%
O=C(CS(=O)(=O)Nc1ccccc1)Nc1c2c(cc3c1CCC3)CCC2	> 20	–
COC(=O)[C@@H](Cc1ccncc1)NC(=O)Nc1c2c(cc3c1CCC3)CCC2	> 20	–
CC(C)(C)OC(=O)CNC(=O)Nc1c2c(cc3c1CCC3)CCC2	> 20	–
O=C(O)CC(=O)Nc1c2c(cc3c1CCC3)CCC2	> 20	–
CC(C)(O)c1coc(S(=O)(=O)NC(=O)Nc2ccccc2)c1	> 20	–
CCOC(=O)CNC(=O)Nc1c2c(cc3c1CCC3)CCCC2	> 20	–
CNC(=O)CNC(=O)Nc1c2c(cc3c1CCC3)CCC2	> 20	–
CCOC(=O)CNC(=O)Nc1c(C)cccc1C	> 20	–
CCOC(=O)CNC(=O)Nc1c2c(nc3c1CCC3)CCC2	> 20	–
O=C(CNS(=O)(=O)c1ccccc1)Nc1c2c(cc3c1CCC3)CCC2	> 20	–
CC(C)(O)c1coc(S(=O)(=O)NC(=O)Nc2cccc3c2CCC3)c1	> 20	–
COC(=O)CC(=O)Nc1c2c(cc3c1CCC3)CCC2	> 20	–
O=C(O)CNC(=O)Nc1c2c(cc3c1CCC3)CCC2	> 20	–
Cc1nc(CNC(=O)Nc2c3c(cc4c2CCC4)CCC3)no1	> 20	–
COC(=O)C(CCc1ccccc1)NC(=O)Nc1c2c(cc3c1CCC3)CCC2 (stereo not drawn)	> 20	–
Cc1nnc(CNC(=O)Nc2c3c(cc4c2CCC4)CCC3)o1	> 20	–
